Consider 4 compounds from PMC4857762 (Journal of pharmaceutical sciences, 2016).

One series has as its target pepsin (Sus scrofa, UniProt P00791). In words: Hydrolysis in pH 1.2 SGF with pepsin. The series is classed as in vitro ADME. The settings on record: 37 °C, stable = no decrease in area by HPLC after 2 h.
The test system of the next series is pancreatin. In words: Hydrolysis in buffers / SIF with pancreatin. The series is classed as in vitro ADME.
The test system of a further series is Caco-2 cell homogenates. In words: Hydrolysis in Caco-2 cell homogenates. Format: in vitro ADME, Human. The settings on record: Caco-2 Cell homogenates (pH 6.0), 500 μg/mL protein, 37 °C.
Another series concerns HepG2 cell homogenates. In words: Hydrolysis in HepG2 cell homogenates. Format: in vitro ADME, human. The note with it: HepG2 Cell homogenates (pH 6.0), 500 μg/mL protein, 37 °C.
In another series the target is T1, hPEPT1 (Homo sapiens, UniProt P46059).
T1 sequence (P46059 1-708): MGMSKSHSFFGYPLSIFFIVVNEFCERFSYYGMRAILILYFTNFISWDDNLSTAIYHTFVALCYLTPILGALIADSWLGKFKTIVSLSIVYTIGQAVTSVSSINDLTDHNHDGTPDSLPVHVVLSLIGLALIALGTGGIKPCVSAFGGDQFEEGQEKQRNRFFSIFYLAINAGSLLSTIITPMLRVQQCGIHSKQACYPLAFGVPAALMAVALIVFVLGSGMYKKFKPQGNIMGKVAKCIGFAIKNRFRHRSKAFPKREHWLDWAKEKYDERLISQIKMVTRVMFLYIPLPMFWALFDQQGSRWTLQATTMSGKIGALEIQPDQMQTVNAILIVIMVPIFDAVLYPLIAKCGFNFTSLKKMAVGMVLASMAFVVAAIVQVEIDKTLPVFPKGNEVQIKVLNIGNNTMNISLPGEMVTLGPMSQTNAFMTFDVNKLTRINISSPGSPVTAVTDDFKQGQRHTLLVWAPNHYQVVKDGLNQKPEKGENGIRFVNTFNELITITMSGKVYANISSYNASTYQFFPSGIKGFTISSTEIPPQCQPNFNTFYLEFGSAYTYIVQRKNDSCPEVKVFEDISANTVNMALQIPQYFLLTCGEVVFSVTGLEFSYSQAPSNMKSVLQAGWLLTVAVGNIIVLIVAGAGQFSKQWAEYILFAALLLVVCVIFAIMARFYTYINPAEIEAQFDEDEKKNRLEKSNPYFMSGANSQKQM
In words: Uptake in Xenopus laevis oocytes expressing hPEPT1. The series is classed as cell-based. The note with it: 50 μM, pH 6.0, 30 min, room temperature. In short, it runs like this:
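Oocytes injected with hPEPT1 cRNA, with water-injected oocytes as controls. Uptake at room temperature, pH 6.0, in modified Barth's solution (96 mM NaCl, 10 mM HEPES), 50 μM for 30 min; time course up to 3 h; 50–5000 μM for 3 h. Gly-Sar (1, 20 mM) competition expressed as % of uptake without Gly-Sar. Mean ± SEM, 8–13 experiments.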

The next series concerns Caco-2 cells. In words: Intracellular accumulation into Caco-2 cells after transport study. Format: in vitro ADME, Human. The settings on record: Caco-2 cell lysate after 2 h transport study with the prodrug. A general note: Passage across Caco-2 layers is used to estimate intestinal permeability.
The test system of series [1] is Wild-type mice intestinal tissue homogenates. The note with it: mouse, tissue homogenate, pH 6.
Series [2] relates to BPHL knock-out mice intestinal tissue homogenates. The settings on record: mouse, tissue homogenate, pH 6.
The nature of series [3]: Chemical stability in buffers at 37 °C.
The next series concerns Caco-2 cell monolayers. In words: Transepithelial transport across Caco-2 cell monolayers. The note with it: AP-BL.
In a further series the test system is mouse jejunum. In words: In situ single-pass intestinal perfusion. The settings on record: mouse proximal jejunum, 0.1 mM, pH 6.0.
Series [4] is described as follows: In situ single-pass intestinal perfusion. The settings on record: male, BALB/c, mouse, other: in situ single-pass intestinal (jejunal) perfusion, pH 6.
For series [5] the following is noted: given as the ethyl ester prodrug oseltamivir; cited from earlier work.
Series [6] in a line: in vitro. The note with it: male, mouse, tissue homogenate, pH 6.
Series [7] is described as follows: in vitro. The note with it: male, BPHL knock-out, mouse, tissue homogenate, pH 6.

Chain of pepsin (P00791 60-385): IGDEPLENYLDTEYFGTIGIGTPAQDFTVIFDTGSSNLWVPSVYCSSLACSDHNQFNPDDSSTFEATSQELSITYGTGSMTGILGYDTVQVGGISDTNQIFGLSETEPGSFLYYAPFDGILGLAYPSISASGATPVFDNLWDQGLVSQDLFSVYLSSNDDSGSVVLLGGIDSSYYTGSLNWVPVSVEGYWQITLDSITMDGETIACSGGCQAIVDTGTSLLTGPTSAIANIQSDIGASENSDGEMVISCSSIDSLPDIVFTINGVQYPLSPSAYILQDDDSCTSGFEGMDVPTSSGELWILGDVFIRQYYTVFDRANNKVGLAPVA

Regarding `CCC(CC)O[C@@H]1C=C(C(=O)O)C[C@H](NC(=N)N)[C@H]1NC(C)=O` [GOC], the “Half-life (t1/2)” value at pepsin, in the series with pancreatin (pH 4.5 Acetate buffer with pancreatin), with pancreatin (pH 5.5 Acetate buffer with pancreatin), with pancreatin (pH 6.0 MES buffer with pancreatin), in the series on pancreatin (pH 6.8 SIF with pancreatin) and in the series on Caco-2 cell homogenates was “stable ^b” each time. In addition, the “Half-life (t1/2)” value with HepG2 cell homogenates is on record as “stable ^b”; in series [1] it was “stable ^b”; in series [2], “stable ^b”; in [3] (pH 1.2 SGF without pepsin, 0.2 mM, stable = no decrease in area by HPLC after 2 h), “stable ^b”; in [3] (pH 4.5 Acetate buffer) it was “stable ^b”; in [3] (pH 5.5 Acetate buffer), “stable ^b”. Besides, the “Half-life (t1/2)” value in series [3] (pH 6.0 MES buffer) and in series [3] (pH 7.4 Phosphate buffer) was “stable ^b” each time. On hPEPT1, the “Uptake in hPEPT1 cRNA-injected oocytes versus water-injected control oocytes” value is on record as “no increase in uptake”. In addition, in the series on Caco-2 cells, the “Amount in cells (share of accumulated species after GOC-ISP-Val transport study)” value stood at 49.2%. Further, the “Apparent permeability (Papp)” value with Caco-2 cell monolayers (apical pH 6.0 / basolateral pH 7.4, 37 °C) is on record as 7.98±4.61 x 10^−7 cm/s. Besides, in the series with mouse jejunum, the “Effective permeability (Peff)” value is listed as “approximately zero”.
One may read the Papp as the rate of passage across a membrane or cell layer, normalised by area and donor concentration. Turning to `COCCc1ccc(OCC(O)CNC(C)C)cc1` (centres unmarked) [metoprolol], the “Papp relative to that of the prodrug GOC-ISP-Val” value with Caco-2 cell monolayers (0.2 mM) was 1.7 times higher. In [4], this compound showed a Papp at 1.5 h, 0.1 mM of 538 ± 168 nm/s.
With `CCC(CC)O[C@@H]1C=C(C(=O)O)C[C@H](N)[C@H]1NC(C)=O` [oseltamivir carboxylate], the Oral bioavailability result in [5] is given as “about 80%”.
Broadly, the half-life is the time in which the quantity being followed falls by half. As to `CC(C)[C@H](N)C(=O)OCCOCn1cnc2c(=O)[nH]c(N)nc21` [valacyclovir], the half-life in the series “in vitro [6]” came out at 1.58 h; in “in vitro [7]”, 3.12 h.
